According to ChEMBL document CHEMBL1125594 (J Med Chem, 1991):

How the values were obtained:
[1] = test system: Nucleic Acid; assay: Antitumor potency on human breast MCF-7 cell lines.; format: functional, cell-based; settings: MCF7
Summary of the method: (§1)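 Human lines kept in RPMI-1640 with 5% FBS, L-glutamine and penicillin/streptomycin; seeded as single-cell suspensions at 2000 (MCF-7), 500 (WiDr) or 750 (2780) cells/well. Drugs in DMSO, serially diluted in PBS pH 7.4 in half-log steps, were added on day 2 (final DMSO ≤0.1%). Exposure 6 days at 37 °C, 5% CO2. MTT was added for 4 h, formazan dissolved in DMSO, A570 read as % of untreated control. 6 wells per concentration, ≥2 assays, IC50s averaged.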

[2] = test system: Nucleic Acid; assay: Antitumor potency on human ovarian 2780 cell lines.; format: functional; summary of the method: as §1
[3] = test system: Nucleic Acid; assay: Antitumor potency on human colon WIDR cell lines.; format: functional, cell-based; summary of the method: as §1
[4] = test system: P388; assay: Antitumor potency on P388 leukemia cells in culture; format: functional, cell-based; settings: Mus musculus
Summary of the method: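 P388 cells (ATCC CCL-46) plated as a single-cell suspension at 300 cells/well. Drugs in DMSO, serially diluted in PBS pH 7.4 in half-log steps, were added on day 1 (final DMSO ≤0.1%). Exposure 6 days at 37 °C, 5% CO2. MTT was added for 4 h, formazan dissolved in DMSO, absorbance read at 570 nm as % of untreated control. 6 wells per concentration, ≥2 assays, IC50 averaged.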

[5] = species on record: Mus musculus; assay: Minimum effective dose was measured against P388 leukemia in mice.; format: functional

CO[C@@]12C(COC(N)=O)C3=C(C(=O)C(C)=C(Nc4ccc5[nH]ccc5c4)C3=O)N1CC1NC12 (some centres undefined)
IC50 [1]: 1.1 nM
IC50 [2]: 3.1 nM
IC50 [3]: 1.07 nM

CO[C@@]12C(COC(N)=O)C3=C(C(=O)C(C)=C(Nc4nc(C)cs4)C3=O)N1CC1NC12 (some centres undefined)
IC50 [1]: 3.13 nM
IC50 [2]: 1.74 nM
IC50 [3]: 1.32 nM
IC50 [4]: 0.5 nM

CO[C@@]12C(COC(N)=O)C3=C(C(=O)C(C)=C(Nc4ccc([N+](=O)[O-])cc4)C3=O)N1CC1NC12 (some centres undefined)
IC50 [1]: 1.53 nM
IC50 [2]: 0.59 nM
IC50 [3]: 0.42 nM
IC50 [4]: 0.44 nM

CO[C@@]12C(COC(N)=O)C3=C(C(=O)C(C)=C(Nc4ccccc4)C3=O)N1CC1NC12 (some centres undefined)
IC50 [1]: 1.32 nM
IC50 [2]: 2.6 nM
IC50 [3]: 1.09 nM
IC50 [4]: 1.71 nM

COCCOCCOC1=C(C)C(=O)C2=C(C1=O)C(COC(N)=O)[C@@]1(OC)C3NC3CN21 (some centres undefined)
IC50 [1]: 8.22 nM
IC50 [2]: 4.57 nM
IC50 [3]: 4.57 nM
MED [5]: 0.11 µmol/kg
IC50 [4]: 4.1 nM

CO[C@@]12[C@H](COC(N)=O)C3=C(C(=O)C(C)=C(N)C3=O)N1C[C@@H]1N[C@@H]12 [MITOMYCIN]
IC50 [1]: 32.2 nM
IC50 [2]: 14.8 nM
IC50 [3]: 13 nM
IC50 [4]: 50.8 nM

CO[C@@]12C(COC(N)=O)c3c(O)c(N=C4C=CC(=O)C=C4)c(C)c(O)c3N1CC1NC12 (some centres undefined)
IC50 [1]: 16.9 nM
IC50 [2]: 16.4 nM
IC50 [3]: 6.3 nM
IC50 [4]: 5.86 nM

CO[C@@]12C(COC(N)=O)C3=C(C(=O)C(C)=C(Nc4ccc(I)cc4)C3=O)N1CC1NC12 (some centres undefined)
IC50 [1]: 2.84 nM
IC50 [2]: 1.6 nM
IC50 [3]: 0.63 nM
IC50 [4]: 1.62 nM

CO[C@@]12C(COC(N)=O)C3=C(C(=O)C(C)=C(OCC4CCC4)C3=O)N1CC1NC12 (some centres undefined)
IC50 [1]: 0.21 nM
IC50 [2]: 0.27 nM
IC50 [3]: 0.19 nM
MED [5]: 0.99 µmol/kg
IC50 [4]: 0.41 nM

CO[C@@]12C(COC(N)=O)C3=C(C(=O)C(C)=C(OCCOCCO)C3=O)N1CC1NC12 (some centres undefined)
IC50 [1]: 80.6 nM
IC50 [2]: 36.6 nM
IC50 [3]: 25.8 nM
MED [5]: 0.3 µmol/kg
IC50 [4]: 18.7 nM

CO[C@@]12C(COC(N)=O)C3=C(C(=O)C(C)=C(OCc4ccccc4)C3=O)N1CC1NC12 (some centres undefined)
IC50 [1]: 1.43 nM
IC50 [2]: 0.26 nM
IC50 [3]: 0.13 nM
MED [5]: 0.24 µmol/kg
IC50 [4]: 0.018 nM

CO[C@@]12C(COC(N)=O)C3=C(C(=O)C(C)=C(OCCSSCCO)C3=O)N1CC1NC12 (some centres undefined)
IC50 [1]: 3.92 nM
IC50 [2]: 1.36 nM
IC50 [3]: 1.48 nM
MED [5]: 0.026 µmol/kg
IC50 [4]: 1.87 nM

CO[C@@]12C(COC(N)=O)C3=C(C(=O)C(C)=C(OCCO)C3=O)N1CC1NC12 (some centres undefined)
IC50 [1]: 3.69 nM
IC50 [2]: 6.85 nM
IC50 [3]: 4.22 nM
MED [5]: 0.017 µmol/kg
IC50 [4]: 0.71 nM

CO[C@@]12C(COC(N)=O)C3=C(C(=O)C(C)=C(NCCCO)C3=O)N1CC1NC12 (some centres undefined)
IC50 [1]: 132 nM
IC50 [2]: 76.4 nM
IC50 [3]: 102 nM
IC50 [4]: 459 nM

CO[C@@]12C(COC(N)=O)C3=C(C(=O)C(C)=C(Nc4ccc(F)cc4)C3=O)N1CC1NC12 (some centres undefined)
IC50 [1]: 1.77 nM
IC50 [2]: 3.03 nM
IC50 [3]: 1.63 nM
IC50 [4]: 3.03 nM

CO[C@@]12C(COC(N)=O)c3c(O)c(/N=C4\C=CC(=O)C([N+](=O)[O-])=C4)c(C)c(O)c3N1CC1NC12 (some centres undefined)
IC50 [1]: 22.7 nM
IC50 [2]: 10.8 nM
IC50 [3]: 25.5 nM

CO[C@@]12C(COC(N)=O)C3=C(C(=O)C(C)=C(NCCc4ccccn4)C3=O)N1CC1NC12 (some centres undefined)
IC50 [1]: 22.8 nM
IC50 [2]: 77.4 nM
IC50 [3]: 26.2 nM
IC50 [4]: 53.5 nM

COC1=C(C)C(=O)C2=C(C1=O)[C@@H](COC(N)=O)[C@@]1(OC)[C@H]3N[C@H]3CN21 [MITOMYCIN A]
IC50 [1]: 0.63 nM
IC50 [2]: 0.22 nM
IC50 [3]: 0.052 nM
MED [5]: 0.14 µmol/kg
IC50 [4]: 0.24 nM

CO[C@@]12C(COC(N)=O)c3c(O)c(N=C4C=CC(=N)C=C4)c(C)c(O)c3N1CC1NC12 (some centres undefined)
IC50 [1]: 13.1 nM
IC50 [2]: 50 nM
IC50 [3]: 28.8 nM
IC50 [4]: 18.8 nM

CO[C@@]12C(COC(N)=O)c3c(O)c(/N=C4\C=CC(=O)C(I)=C4)c(C)c(O)c3N1CC1NC12 (some centres undefined)
IC50 [1]: 16.3 nM
IC50 [2]: 29 nM
IC50 [3]: 6.52 nM

C#CCNC1=C(C)C(=O)C2=C(C1=O)C(COC(N)=O)[C@@]1(OC)C3NC3CN21 (some centres undefined)
IC50 [1]: 4.4 nM
IC50 [2]: 2.1 nM
IC50 [3]: 3.9 nM
IC50 [4]: 9.7 nM

CO[C@@]12C(COC(N)=O)C3=C(C(=O)C(C)=C(OCCOc4ccccc4)C3=O)N1CC1NC12 (some centres undefined)
IC50 [1]: 0.72 nM
IC50 [2]: 0.16 nM
IC50 [3]: 0.12 nM
MED [5]: 3.5 µmol/kg
IC50 [4]: 0.082 nM

CO[C@@]12C(COC(N)=O)C3=C(C(=O)C(C)=C(Nc4cccc(I)c4)C3=O)N1CC1NC12 (some centres undefined)
IC50 [1]: 1.87 nM
IC50 [2]: 1.68 nM
IC50 [3]: 0.21 nM
IC50 [4]: 1.42 nM

CO[C@@]12C(COC(N)=O)C3=C(C(=O)C(C)=C(OC4CC4)C3=O)N1CC1NC12 (some centres undefined)
IC50 [1]: 1.12 nM
IC50 [2]: 0.56 nM
IC50 [3]: 0.21 nM
MED [5]: 0.13 µmol/kg
IC50 [4]: 0.63 nM

CO[C@@]12C(COC(N)=O)C3=C(C(=O)C(C)=C(NCCc4ccco4)C3=O)N1CC1NC12 (some centres undefined)
IC50 [1]: 36.6 nM
IC50 [2]: 59.5 nM
IC50 [3]: 40.3 nM
IC50 [4]: 26.6 nM

CO[C@@]12C(COC(N)=O)C3=C(C(=O)C(C)=C(OCCSc4ccccc4)C3=O)N1CC1NC12 (some centres undefined)
IC50 [1]: 1.4 nM
IC50 [2]: 0.53 nM
IC50 [3]: 0.15 nM
MED [5]: 6.73
IC50 [4]: 1.21 nM

CO[C@@]12C(COC(N)=O)C3=C(C(=O)C(C)=C(OCC4CC4)C3=O)N1CC1NC12 (some centres undefined)
IC50 [1]: 0.51 nM
IC50 [2]: 0.45 nM
IC50 [3]: 0.16 nM
MED [5]: 1.03 µmol/kg
IC50 [4]: 0.31 nM

CO[C@@]12C(COC(N)=O)c3c(O)c(/N=C4/C=CN=N4)c(C)c(O)c3N1CC1NC12 (some centres undefined)
IC50 [1]: 72.4 nM
IC50 [2]: 38.5 nM
IC50 [3]: 13 nM
IC50 [4]: 15.5 nM

CO[C@@]12C(COC(N)=O)C3=C(C(=O)C(C)=C(Nc4ccc(Br)cc4)C3=O)N1CC1NC12 (some centres undefined)
IC50 [1]: 2.66 nM
IC50 [2]: 1.84 nM
IC50 [3]: 1.19 nM
IC50 [4]: 1.92 nM
